Results from ChEMBL document CHEMBL1145009 (J Med Chem, 2003).

Experiments:
[1] = target: T1, Gonadotropin-releasing hormone receptor (Homo sapiens, UniProt P30968); assay: Antagonist concentration required to inhibit specific binding of [125I]leuprorelin to human luteinizing releasing hormone receptor in cloned chinese hamster ovary (CHO) cells.; format: cell-based
T1 sequence (P30968 whole entry): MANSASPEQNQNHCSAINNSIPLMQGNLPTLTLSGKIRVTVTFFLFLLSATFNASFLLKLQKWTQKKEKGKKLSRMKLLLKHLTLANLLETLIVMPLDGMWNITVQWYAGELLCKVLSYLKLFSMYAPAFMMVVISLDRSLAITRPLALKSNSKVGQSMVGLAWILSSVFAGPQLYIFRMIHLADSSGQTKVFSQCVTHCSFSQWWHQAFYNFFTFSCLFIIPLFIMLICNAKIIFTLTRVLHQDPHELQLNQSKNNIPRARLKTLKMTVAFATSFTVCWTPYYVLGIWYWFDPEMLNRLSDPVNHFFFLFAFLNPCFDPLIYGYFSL

[2] = tested on: Cynomolgus monkey; assay: (§1) Tested for oral absorption in Cynomolgus Monkey at the dose of 10 mg/kg, activity expressed as area under curve (AUC); format: ADME, organism-based, Macaca fascicularis; parameters: dose 10 mg/kg, route oral; details: in vivo
How it was run: (§2)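 Single oral dose of 10 mg/kg as suspension in 0.5% methylcellulose to female cynomolgus monkeys (4–8 years, n = 3). Forearm-vein heparin plasma taken at 1, 3 and 6 h, deproteinized with 5% acetonitrile/0.05% TFA, compound measured by reverse-phase HPLC with UV detection at 320 nm.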

[3] = Tested for oral absorption in Cynomolgus Monkey at the dose of 10 mg/kg, activity expressed as Tmax (time required for Cmax); format: ADME, organism-based, Macaca fascicularis; parameters: dose 10 mg/kg, route oral; details: in vivo; how it was run: as §2
[4] = Tested for oral absorption in Cynomolgus Monkey at the dose of 10 mg/kg, activity expressed as Cmax; format: ADME, organism-based, Macaca fascicularis; parameters: dose 10 mg/kg, route oral; details: in vivo; how it was run: as §2
[5] = as §1; format: ADME, organism-based, Macaca fascicularis; parameters: dose 10 mg/kg, route oral; details: in vivo; how it was run: as §2
[6] = Tested for plasma LH concentration in Castarted male Cynomolgus monkeys for oral administration at the dose of 30 mg/kg after 24 h; format: functional, Cercopithecidae
How it was run: (§3)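 Castrated (more than 6 months) male cynomolgus monkeys aged 4–9 years, chair-restrained, dosed orally at 30 mg/kg (3 mL/kg, n = 3) as suspension in 0.5% methylcellulose/1.2% citric acid; vehicle controls n = 3. Plasma LH from femoral-vein samples through 48 h, assayed by bioassay with mouse testicular cells; mean ± SEM and % of pretreatment.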

[7] = Tested for plasma LH concentration in Castarted male Cynomolgus monkeys for oral administration at the dose of 30 mg/kg after 48 h; format: functional, Cercopithecidae; how it was run: as §3
[8] = Tested for plasma LH concentration in Castarted male Cynomolgus monkeys for oral administration at the dose of 30 mg/kg after 4 h; format: functional, Cercopithecidae; how it was run: as §3
[9] = Tested for plasma LH concentration in Castarted male Cynomolgus monkeys for oral administration at the dose of 10 mg/kg after 4 h; format: functional, Cercopithecidae
How it was run: (§4)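 Male cynomolgus monkeys (4–9 years), castrated more than 6 months earlier and chair-restrained, given 10 mg/kg orally (3 mL/kg, n = 3) in 0.5% methylcellulose with 1.2% citric acid; vehicle group n = 3. Femoral-vein heparin plasma taken at 0–48 h; LH measured by mouse testicular cell bioassay. Mean ± SEM, also as % of 0 h value.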

[10] = Tested for plasma LH concentration in Castarted male Cynomolgus monkeys for oral administration at the dose of 10 mg/kg after 8 h; format: functional, Cercopithecidae; how it was run: as §4
[11] = Tested for plasma LH concentration in Castarted male Cynomolgus monkeys for oral administration at the dose of 10 mg/kg after 2 h; format: functional, Cercopithecidae; how it was run: as §4
[12] = Tested for plasma LH concentration in Castarted male Cynomolgus monkeys for oral administration at the dose of 30 mg/kg after 0 h; format: functional, Cercopithecidae; how it was run: as §3
[13] = Tested for plasma LH concentration in Castarted male Cynomolgus monkeys for oral administration at the dose of 30 mg/kg after 8 h; format: functional, Cercopithecidae; how it was run: as §3
[14] = Tested for plasma LH concentration in Castarted male Cynomolgus monkeys for oral administration at the dose of 10 mg/kg after 24 h; format: functional, Cercopithecidae; how it was run: as §4
[15] = Tested for plasma LH concentration in Castarted male Cynomolgus monkeys for oral administration at the dose of 30 mg/kg after 2 h; format: functional, Cercopithecidae; how it was run: as §3
[16] = Tested for plasma LH concentration in Castarted male Cynomolgus monkeys for oral administration at the dose of 10 mg/kg after 48 h; format: functional, Cercopithecidae; how it was run: as §4
[17] = Tested for plasma LH concentration in Castarted male Cynomolgus monkeys for oral administration at the dose of 10 mg/kg after 0 h; format: functional, Cercopithecidae; how it was run: as §4

| SMILES | IC50 [1] | other results |
| --- | --- | --- |
| CCC(=O)Nc1ccc(-c2sc3c(c2CN(C)Cc2ccccc2)c(=O)n(-c2cccc(OC)c2)c(=O)n3Cc2c(F)cccc2F)cc1 | 0.2 nM |  |
| CNC(=O)Nc1ccc(-c2sc3c(c2CN(C)Cc2ccccc2)c(=O)n(-c2ccccc2)c(=O)n3Cc2c(F)cccc2F)cc1 | 0.1 nM |  |
| CCC(=O)Nc1ccc(-c2sc3c(c2CN(C)Cc2ccccc2)c(=O)n(-c2ccccc2)c(=O)n3Cc2c(F)cccc2F)cc1 |  | AUC [2]: 2.5 µM·h; Tmax [3]: 3 h; Cmax [4]: 630 nM |
| CCC(=O)N(C)c1ccc(-c2sc3c(c2CN(C)Cc2ccccc2)c(=O)n(-c2cccc(OC)c2)c(=O)n3Cc2c(F)cccc2F)cc1 | 20 nM |  |
| CCONC(=O)Nc1ccc(-c2sc3c(c2CN(C)Cc2ccccc2)c(=O)n(-c2ccccc2)c(=O)n3Cc2c(F)cccc2F)cc1 | 0.2 nM |  |
| COc1ccc(-c2sc3c(c2CN(C)Cc2ccccc2)c(=O)n(-c2ccccc2)c(=O)n3Cc2c(F)cccc2F)cc1 | 50 nM |  |
| COc1ccc(-c2sc3c(c2CN(C)Cc2ccccc2)c(=O)n(CC(C)C)c(=O)n3Cc2c(F)cccc2F)cc1 | 400 nM |  |
| COc1ccc(-c2sc3c(c2CN(C)Cc2ccccc2)c(=O)n(Cc2ccccc2)c(=O)n3Cc2c(F)cccc2F)cc1 | 400 nM |  |
| CC(C)ONC(=O)Nc1ccc(-c2sc3c(c2CN(C)Cc2ccccc2)c(=O)n(-c2ccccc2)c(=O)n3Cc2c(F)cccc2F)cc1 | 0.6 nM |  |
| CN(Cc1ccccc1)Cc1c(-c2ccc(NC(=O)NO)cc2)sc2c1c(=O)n(-c1ccccc1)c(=O)n2Cc1c(F)cccc1F | 0.4 nM |  |
| COc1ccc(-c2sc3c(c2CN(C)Cc2ccccc2)c(=O)n(-c2ccccc2Cl)c(=O)n3Cc2c(F)cccc2F)cc1 | 80 nM |  |
| COc1ccc(-c2sc3c(c2CN(C)Cc2ccccc2)c(=O)n(-c2ccc(Cl)cc2)c(=O)n3Cc2c(F)cccc2F)cc1 | 200 nM |  |
| COc1ccc(-c2sc3c(c2CN(C)Cc2ccccc2)c(=O)n(-c2cccc(Cl)c2)c(=O)n3Cc2c(F)cccc2F)cc1 | 200 nM |  |
| COc1cccc(-n2c(=O)c3c(CN(C)Cc4ccccc4)c(-c4ccc([N+](=O)[O-])cc4)sc3n(Cc3c(F)cccc3F)c2=O)c1 | 20 nM |  |
| CC(C)NC(=O)Nc1ccc(-c2sc3c(c2CN(C)Cc2ccccc2)c(=O)n(-c2ccccc2)c(=O)n3Cc2c(F)cccc2F)cc1 | 0.2 nM |  |
| COc1cccc(-n2c(=O)c3c(CN(C)Cc4ccccc4)c(-c4ccc(N)cc4)sc3n(Cc3c(F)cccc3F)c2=O)c1 | 1 nM |  |
| CN(Cc1ccccc1)Cc1c(-c2ccc(NC(=O)c3ccccc3)cc2)sc2c1c(=O)n(-c1ccccc1)c(=O)n2Cc1c(F)cccc1F | 1 nM |  |
| CC(C)C(=O)Nc1ccc(-c2sc3c(c2CN(C)Cc2ccccc2)c(=O)n(-c2ccccc2)c(=O)n3Cc2c(F)cccc2F)cc1 | 0.4 nM |  |
| COc1ccc(-c2sc3c(c2CN(C)Cc2ccccc2)c(=O)n(-c2ccc(OC)cc2)c(=O)n3Cc2c(F)cccc2F)cc1 | 30 nM |  |
| COc1cccc(-n2c(=O)c3c(CN(C)Cc4ccccc4)c(-c4ccc(NC(=O)C(C)C)cc4)sc3n(Cc3c(F)cccc3F)c2=O)c1 | 0.3 nM |  |
| COc1ccc(-c2sc3c(c2CN(C)Cc2ccccc2)c(=O)n(-c2ccccc2OC)c(=O)n3Cc2c(F)cccc2F)cc1 | 200 nM |  |
| COc1ccc(-c2sc3c(c2CN(C)Cc2ccccc2)c(=O)n(-c2cccc(OC)c2)c(=O)n3Cc2c(F)cccc2F)cc1 | 20 nM |  |
| CCNC(=O)Nc1ccc(-c2sc3c(c2CN(C)Cc2ccccc2)c(=O)n(-c2ccccc2)c(=O)n3Cc2c(F)cccc2F)cc1 |  | AUC [5]: 0.27 µM·h; Tmax [3]: 3 h; Cmax [4]: 63 nM |
| COc1ccc(-c2sc3c(c2CN(C)Cc2ccccc2)c(=O)n(C2CCCCC2)c(=O)n3Cc2c(F)cccc2F)cc1 | 700 nM |  |
| CONC(=O)Nc1ccc(-c2sc3c(c2CN(C)Cc2ccccc2)c(=O)n(-c2ccccc2)c(=O)n3Cc2c(F)cccc2F)cc1 [SUFUGOLIX] |  | LH concentration [6]: 0.1 mU ml-1; LH concentration [7]: 0.71 mU ml-1; AUC [5]: 0.85 µM·h; LH concentration [8]: 0.25 mU ml-1; Tmax [3]: 6 h; LH concentration [9]: 0.37 mU ml-1; LH concentration [10]: 0.19 mU ml-1; LH concentration [11]: 0.74 mU ml-1; Cmax [4]: 210 nM; LH concentration [12]: 0.91 mU ml-1; LH concentration [13]: 0.13 mU ml-1; LH concentration [14]: 0.18 mU ml-1; LH concentration [15]: 0.55 mU ml-1; LH concentration [16]: 0.76 mU ml-1; LH concentration [17]: 1.01 mU ml-1 |
